# Reference: ChEMBL document CHEMBL3244385, “Antitumor anthracycline antibiotics. Structure-activity and structure-cardiotoxicity relationships of rubidazone analogues” (J Med Chem, 1978)
# What was measured:
# Calf thymus DNA = assay: Binding affinity to calf thymus DNA assessed as change in melting temperature at 5 uM by spectrophotometer analysis; type: nucleic-acid assay; details: Bos taurus
# Procedure, shortened: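 Drug dissolved in Me2SO, diluted with buffer, then mixed with calf thymus DNA. Final mix: 0.01 M phosphate pH 7, 5×10^-5 M DNA, 5×10^-6 M drug, 10^-5 M EDTA, 5% Me2SO. Absorbance at 259 nm recorded every 30 s while heating at 18 °C/h. Tm is the midpoint of the corrected curve; the shift is taken against DNA alone.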
# [1] = Half life in 0.01 M phosphate buffer at 10 uM at pH 7.4 at 50 degC; type: physicochemical
# Procedure, shortened: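 Drug at 1×10^-5 M in 0.01 M phosphate, pH 7.4, 50 °C, no DNA. Absorbance followed continuously for 3 h at a drug-specific wavelength (345 or 259 nm). Buffer baseline subtracted. Data fit to A = ΣA0 + c·e^(-kt), with ΣA0 the absorbance of daunorubicin plus the […], and t1/2 derived from the fit.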
# L1210 [2] = assay: Inhibition of DNA synthesis in mouse L1210 cells; type: functional; details: read-out: ED50 (the source's name)
# L1210 [3] = assay: Inhibition of RNA synthesis in mouse L1210 cells; type: functional; details: read-out: ED50 (the source's name)
# [4] = Partition coefficient, log P of the compound; type: physicochemical; details: octanol/water
# [5] = Dissociation constant, pKa of Ar-COOH group of the compound; type: physicochemical
# P388 [6] = assay: In vivo antitumor activity against mouse P388 cells allografted in BDF/CDF mouse assessed as host survival time at 16 mg/kg, ip administered on days 1 to 9 relative to control; type: functional; details: route intraperitoneal
# Procedure, shortened: (§1)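 P-388 lymphocytic leukemia, 10⁶ cells injected ip into BDF or CDF mice on day 0; drug given ip daily on days 1-9 at the stated dose. Read-out T/C: average survival time of treated mice as percent of untreated controls. Assays run by NCI Drug Research and Development Program.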
# P388 [7] = assay: In vivo antitumor activity against mouse P388 cells allografted in BDF/CDF mouse assessed as host survival time at 8 mg/kg, ip administered on days 1 to 9 relative to control; type: functional; details: route intraperitoneal; procedure, shortened: as §1
# P388 [8] = assay: In vivo antitumor activity against mouse P388 cells allografted in BDF/CDF mouse assessed as host survival time at 4 mg/kg, ip administered on days 1 to 9 relative to control; type: functional; details: route intraperitoneal; procedure, shortened: as §1
# P388 [9] = assay: In vivo antitumor activity against mouse P388 cells allografted in BDF/CDF mouse assessed as host survival time at 2 mg/kg, ip administered on days 1 to 9 relative to control; type: functional; details: route intraperitoneal; procedure, shortened: as §1
# P388 [10] = assay: In vivo antitumor activity against mouse P388 cells allografted in BDF/CDF mouse assessed as host survival time at 1 mg/kg, ip administered on days 1 to 9 relative to control; type: functional; details: route intraperitoneal; procedure, shortened: as §1
# P388 [11] = assay: In vivo antitumor activity against mouse P388 cells allografted in BDF/CDF mouse assessed as host survival time at 0.5 mg/kg, ip administered on days 1 to 9 relative to control; type: functional; details: route intraperitoneal; procedure, shortened: as §1
# P388 [12] = assay: In vivo antitumor activity against mouse P388 cells allografted in BDF/CDF mouse assessed as host survival time at 0.25 mg/kg, ip administered on days 1 to 9 relative to control; type: functional; details: route intraperitoneal; procedure, shortened: as §1
# P388 [13] = assay: In vivo antitumor activity against mouse P388 cells allografted in BDF/CDF mouse assessed as host survival time at 0.125 mg/kg, ip administered on days 1 to 9 relative to control; type: functional; details: route intraperitoneal; procedure, shortened: as §1
# Rattus norvegicus [14] = organism: Rattus norvegicus; assay: Cardiotoxicity in rat ECG model; details: in vivo
# Rattus norvegicus [15] = organism: Rattus norvegicus; assay: Cardiotoxicity in rat ECG model relative to adriamycin; details: in vivo
# [16] = Drug metabolism in 0.01 M phosphate buffer assessed as hydrolysis rate after 3 hrs at 50 degC
smiles,measurement,setting,value
COc1cccc2c1C(=O)c1c(O)c3c(c(O)c1C2=O)C[C@@](O)(/C(C)=N/NC(=O)c1ccc(Cl)cc1)C[C@@H]3O[C@H]1C[C@H](N)[C@H](O)[C@H](C)O1.Cl,ΔTm,Calf thymus DNA,11.4 °C
same,half-life at 10 µM,[1],37 min
same,EC50,L1210 [2],1900 nM
same,EC50,L1210 [3],1000 nM
same,logP,[4],1.75
same,pKa,[5],4.03
same,T/C,P388 [6],63%
same,T/C,P388 [7],109%
same,T/C,P388 [8],211%
same,T/C,P388 [9],163%
same,T/C,P388 [10],145%
same,T/C,P388 [11],139%
same,T/C,P388 [12],145%
same,T/C,P388 [13],110%
same,MCCD,Rattus norvegicus [14],48 mg/kg
same,Ratio,Rattus norvegicus [15],3.5
same,Drug metabolism,[16],metabolite_detected
